This note sets out measurements from paper PMC2099187 (The Journal of Cell Biology, 2007).

Assay [1] deals with HEK-CLR-RAMP1+βARR2-GFP cells. As to the kind of experiment: Trafficking and colocalization of β-arrestin2-GFP and CLR/RAMP1. Conditions: recovery up to 4 h in CGRP-free medium. Format: cell-based, human. The procedure, abridged: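 HEK-CLR-RAMP1 cells transiently transfected with β-arrestin2-GFP had surface CLR (HA11) and RAMP1 (Myc) labelled. Cells were given CGRP (2 min to 1 h), washed, and recovered in CGRP-free medium for 1–4 h. SM-19712 10 μM, bafilomycin A1 0.15 or 1 μM, or DMSO was preincubated 20–60 min and kept throughout. After PFA fixation and confocal imaging, β-arrestin2/CLR endosomal colocalization coefficient was measured at 4 h recovery.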

Assay [2] concerns SK-N-MC cells. As to the kind of experiment: CGRP-induced Ca2+ signaling, desensitization and resensitization. Conditions: SM-19712 10 μM. Format: cell-based, human. In short, it runs like this: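 SK-N-MC cells (endogenous CLR/RAMP1) were loaded with Fura-2AM for [Ca2+]i at 37°C. Single challenge used CGRP 100 nM. Desensitization: CGRP 100 nM or vehicle (1 h, 37°C), wash, CGRP-free recovery (4 h for resensitization), then CGRP 100 nM rechallenge. SM-19712 10 μM or DMSO was preincubated 20–60 min and kept throughout. Response was expressed as % of vehicle-treated cells.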

Turning to `Cc1nn(-c2ccccc2)c(NC(=O)NS(=O)(=O)c2ccc(Cl)cc2)c1C#N.[Na]` [SM-19712], in assay [1], the “Effect on localization of CLR (RAMP1) and β-arrestin2 during recovery” value is reported as “caused their retention in endosomes”. Besides, the “Effect on response to a single challenge with CGRP ([Ca2+]i)” value in assay [2] (CGRP 100 nM) is “did not affect magnitude or duration”. In assay [2], the “Effect on desensitization of CGRP-induced Ca2+ signaling” value is “did not affect desensitization”. Besides, the “Inhibition of resensitization of CGRP-induced Ca2+ signaling” value in assay [2] (4 h recovery) came to 33%.
